PubChem BioAssay AID617 (SRMLSC, 2007)

tested on: E. coli BW25113 ΔtolC growth inhibition, OD615; test: growth inhibitors of E. coli tolC mutant, dose response, strain BW25113 ΔtolC::kan (AID 617)
Summary of the method: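 system = E. coli BW25113 tolC deletion strain (ΔtolC::kan), whole bacterial cells | technique = optical density (absorbance) at 615 nm | dosing = compounds in serially diluted dose-response series | times = bacterial growth with compound for 20 h, 37 °C | evaluation = growth-inhibition IC50 from four-parameter logistic curve, bounds set to 0% and 100%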

| SMILES | IC50 [µM] |
| --- | --- |
| COc1cccc(N2CCN(CC(=O)Nc3nc4c(s3)CC(C)CC4)CC2)c1 (centres undefined) | 10.4 |
| CC1CCc2c(C(=O)Oc3cccc(-n4cnnn4)c3)csc2C1 (centres undefined) | 20.2 |
| CCC(CC)c1nnc(NC(=O)c2c(-c3ccccc3)noc2C)s1 | 19.8 |
| c1ccc(CSc2nnc(-c3ccco3)c(-c3ccco3)n2)cc1 | 11.1 |
| CCn1c2ccccc2c2cc(NC(=O)c3ccco3)ccc21 | 8.97 |
| c1ccc(CCN2CCN(c3ncnc4c3cnn4-c3ccccc3)CC2)cc1 | 10.6 |
| CCOc1ccc(S(=O)(=O)Nc2cc(Cl)ccc2O)cc1 | 9.22 |
| O=C1C2=C(Nc3ccccc3SC2c2ccco2)c2ccccc21 (centres undefined) | < 0.2 |
| CCOC(=O)N1CCN(c2nc3ccccc3nc2C(C#N)S(=O)(=O)c2ccc(C)cc2)CC1 (centres undefined) | 7.88 |
| O=C(Nc1ccccc1N1CCCCC1)c1cccs1 | 12.8 |
| Cc1nn(-c2ccccc2)c2sc(-c3n[nH]c(=S)o3)cc12 | 4.43 |
| Cn1ncc(C#N)c1/N=C/N(Cc1ccccc1)Cc1ccccc1 | 7.5 |
| C=C(C)C1CCC(C)=C1COC(=O)Nc1ccccc1 (centres undefined) | 12.2 |
| CCCCOc1ccc(S(=O)(=O)n2c(C)nc3ccccc32)cc1 | 11.4 |
| O=C1CCCc2nc3nc4ccccc4n3cc21 | 17 |
| CC(C)(C)n1nnnc1C(c1cccs1)N(Cc1ccccc1)Cc1cccnc1 (centres undefined) | 8.37 |
| Cc1nn(-c2ccccc2)c(Cl)c1C1C(C#N)=C(N)Oc2c1c(=O)oc1ccccc21 (centres undefined) | 12 |
| CC(O)c1c(OCc2ccccc2)ncnc1OCc1ccccc1 (centres undefined) | 10.7 |
| O=C(OC1CCc2ccccc2C1=O)c1ccccc1O (centres undefined) | 27.7 |
| Cc1ccc(-c2noc(CCC(=O)N3CCCc4ccccc43)n2)cc1 | 12.8 |
| CC1CCCC(C)N1C(=O)CN1CCN(c2nc(-c3ccc(F)cc3)cs2)CC1 (centres undefined) | 12 |
| CC(C)(C)C1CCC2(CC1)C(C#N)=C(SCC(=O)NC1CCCCC1)NC(=O)C2C#N (centres undefined) | 6.1 |
| COCCNc1nc(-n2nc(C)cc2C)nc2sc3c(c12)CCCC3 | 6.71 |

| SMILES | IC50 [µM] |
| --- | --- |
| Cc1ccc(Cl)cc1N1CCN(C(=O)CCS(=O)(=O)c2cccc3nonc23)CC1 | 44 |
| CC(C)c1ccc(OCc2nc(-c3ccccn3)no2)c(Br)c1 | 14.9 |
| O=C(NC1CCCCCCC1)c1ccccc1O | 9.01 |
| Cc1ccc(-n2c(C)cc(C(=O)COC(=O)c3c(C)noc3C)c2C)cc1 | 5.61 |
| N#CC1=C(N)SC(N)=C(C#N)C1CCC1CCCCC1 | 3.65 |
| Cc1cc(Cl)ccc1OCC(=O)Nc1ccccc1N1CCOCC1 | 8.64 |
| N#Cc1c(NC(NC(=O)c2ccco2)C(=O)c2ccccc2)sc2c1CCCC2 (centres undefined) | 13.5 |
| CCOC(=O)c1cc2oc(C)cc2n1CC(=O)OC1CCCCC1 | 17.6 |
| CCCN(CCC)C(=O)CSc1nc2ccccc2c(=O)n1C1CCCC1 | 14.2 |
| c1ccc(-c2nc(N3CCCCCC3)nc(-n3ccnc3)n2)cc1 | 7.72 |
| O=C(O)c1cc(Cl)c2ccccc2c1O | 10.1 |
| CCn1cc(C(=O)O)c(=O)c2cnc(N3CCN(C(=O)Nc4ccccc4)CC3)nc21 | 1.01 |
| O=c1c2ccccc2n(Cc2ccc(F)cc2)c(=O)n1C1CCCC1 | 9.26 |
| c1ccc(-c2noc(-c3cccc4ccccc34)n2)cc1 | 101 |
| Cc1ccc(OCc2nc(C#N)c(NCc3ccc4c(c3)OCO4)o2)cc1 | 6.03 |
| O=C(c1cccs1)N(Cc1nc2sc3c(c2c(=O)[nH]1)CCCC3)C1CCCC1 | 9.95 |
| CCn1cc(C(=O)O)c(=O)c2cc(OC)ccc21 | 9.67 |
| C/C(O)=c1/ccc2cccc3nc(C)nc1c23 | 26 |
| N#C/C(=C\c1ccc[nH]1)Sc1nc2ccccc2s1 | 4.28 |
| OC1(c2cccc(C(F)(F)F)c2)CCN(c2ncnc3c2[nH]c2ccc(F)cc23)CC1 | 1.58 |
| CN(Cc1ccccc1)Cc1nc2c(c(=O)n(C)c(=O)n2C)n1CCCc1ccccc1 | 14.9 |
| CSc1nc(N2CCOCC2)c2c3c(sc2n1)CCCC3 | 11.9 |
| O=C(NCc1ccco1)c1ccc(S(=O)(=O)N2CCCc3ccccc32)cc1 | 30.2 |

| SMILES | IC50 [µM] |
| --- | --- |
| COc1c(N2CCNC(C)C2)c(F)cc2c(=O)c(C(=O)O)cn(C3CC3)c12 (centres undefined) | < 0.2 |
| O=C1c2[nH]nc(-c3ccccc3O)c2C(c2ccccc2)N1Cc1ccco1 (centres undefined) | 2.45 |
| CCOC(=O)c1c(C)n(C)c2ccc(OCC(O)Cn3nc(C)c(Br)c3C)cc12 (centres undefined) | 5.74 |
| O=C(CSc1nc2ccccc2o1)Nc1nc2c(s1)CCCC2 | 8.02 |
| O=C(Nc1cccc(Br)c1)c1cc2ccccc2o1 | 0.98 |
| O=C(Nc1nnc(-c2ccc3c(c2)CCCC3)o1)C1COc2ccccc2O1 (centres undefined) | 0.45 |
| CC(C)Cn1c(N)c(C(=O)NCc2cccs2)c2nc3ccccc3nc21 | 12.9 |
| c1ccc(Nc2nc(-c3cccs3)cs2)nc1 | 12.9 |
| O=C(C1CCCCC1)N1CCC(c2nc3c(nnn3Cc3c(F)cccc3Cl)c(=O)[nH]2)CC1 | 18.2 |
| O=C(c1ccc(Cl)c(Cl)c1)N(Cc1ccco1)c1ccc(O)cc1 | 3.7 |
| CCN(C(=O)c1ccc(C(C)(C)C)cc1)c1nnc(Cn2nnc3ccccc32)s1 | 47.5 |
| Cn1c(=O)n(CCCOc2ccc(Cl)cc2)c2ccccc21 | 15.7 |
| CC(OC(=O)c1ccccc1NCc1ccco1)C(=O)Nc1ncc(Cl)cc1Cl (centres undefined) | 39.1 |
| COc1ccccc1N1CCN(Cc2nc(N)nc(Nc3ccc(C)c(Cl)c3)n2)CC1 | 9.02 |
| c1ccc(CN(Cc2ccco2)C(c2ccncc2)c2nnnn2C2CCCC2)cc1 (centres undefined) | 13.2 |
| COc1ccc(-n2cnc3cc(NCc4cccs4)ccc32)cc1 | 10.6 |
| O=C(Nc1nc(-c2cccs2)cs1)c1ccc(Cl)s1 | 26.3 |
| Cn1c(CSc2nnc(SCc3ccccc3)s2)nc2ccccc21 | 22.5 |
| CCCCn1c(NC(=O)c2ccccc2)c(C#N)c2nc3ccccc3nc21 | 2.79 |
| O=C(c1cc2nc(-c3ccco3)cc(C(F)(F)F)n2n1)N1CCN(c2ccccc2)CC1 | 10.3 |
| CC1CCCCN1c1nc(-c2ccncc2)nc2ccccc12 (centres undefined) | 12 |
| C=C(C)COc1ccc(-c2n[nH]c(C)c2-c2ccccc2OC)c(O)c1 | 13.6 |
| CCOC(=O)N1CCN(c2nc(-c3ccc(F)cc3)cs2)CC1 | 32.4 |

| SMILES | IC50 [µM] |
| --- | --- |
| CCn1c(C(=O)N2CCC(C(=O)NCCCSC3CCCCC3)CC2)cc2sccc21 | 6.22 |
| CCN(CCCNC(=O)c1[nH]c(C)c(C(C)=O)c1C)c1cccc(C)c1 | 8.23 |
| COc1ccccc1-c1cc(C(=O)NCc2ccc(F)cc2)no1 | 9.85 |
| COc1ccc(-c2[nH]c(-c3cccc(OC)c3)nc2SCC(=O)NCc2ccco2)cc1 | 11.1 |
| CCc1ccc2oc(=O)cc(CN(C)Cc3ccccc3)c2c1 | 12.9 |
| COc1ccc(S(=O)(=O)Nc2ccc(S(=O)(=O)N3CCCCC3)cc2)cc1 | 15 |
| COc1ccc2nc(SCC(=O)N(C)C3CCCCC3)c(C#N)cc2c1 | 15.8 |
| O=C(Nc1nc(-c2cc(Cl)sc2Cl)cs1)c1cccs1 | 1.69 |
| CCc1cccc(NC(=O)c2ccc(NS(=O)(=O)c3c(C)noc3C)cc2)c1 | 7.16 |
| CCCCOc1ccc(S(=O)(=O)Nc2cc(OC)ccc2OC)cc1 | 16.8 |
| O=C(Nc1nc(-c2ccccc2)cs1)c1cccs1 | 5.9 |
| CCOc1ccc(NS(=O)(=O)c2ccc(SC)cc2)cc1 | 6.84 |
| CC1CCCN(S(=O)(=O)c2ccc(NC(=O)Cn3nnc(-c4ccccc4F)n3)cc2)C1 (centres undefined) | 26.6 |
| Cc1ccc(Nc2nc(N)nc(CN3CCN(c4ccccc4)CC3)n2)cc1Cl | 5.97 |
| Cc1ccc(-n2c(=O)[nH]cc(C(=O)Nc3ccc4c(c3)OCCO4)c2=O)cc1C | 26.9 |
| O=c1c(-c2nc3ccccc3o2)c2oc3ccccc3n2c2ccccc12 | 17.6 |
| CCOC(=O)c1cn(CC)c2cc(N3CCSCC3)c(F)cc2c1=O | 1.4 |
| CCC(C(=O)Nc1ccccc1OC)n1c(C(=O)OC)cc2ccsc21 (centres undefined) | 10.9 |
| Cc1[nH]n2c(=O)c3c(nc2c1-c1ccc(Cl)cc1)CCC3 | 4.09 |
| Oc1c(CN2CCN(c3ccccn3)CC2)cc(Cl)c2cccnc12 | 11.4 |
| Cc1ccc2oc(=O)n(Cc3ccccc3OC(C)C)c2c1 | 9 |
| CCN(CC)c1ccc(-c2nn3c(-c4n[nH]c5c4CCC5)nnc3s2)cc1 | 20.8 |
| CCCN(CCC)c1nc2ccccc2nc1C(C#N)C(=O)OCCOC (centres undefined) | 15.7 |

| SMILES | IC50 [µM] |
| --- | --- |
| CCCn1c(CNc2ccc(Br)cc2)nc2ccccc21 | 6.22 |
| COc1ccc(-c2cc(C(=O)N3CC4(C)CC3CC(C)(C)C4)no2)cc1OC (centres undefined) | 14.1 |
| CCOC(=O)c1c(NC(=O)CSc2nnc(C)c(=O)[nH]2)sc2c1CCC2 | 10.6 |
| O=C(Cn1c2c(c(-c3ccccc3)cc1=O)CCCC2)N1CCCCCC1 | 6.09 |
| O=C(Nc1ccccc1N1CCCCC1)c1cccc(F)c1 | 15.2 |
| Cc1cccc(N2CCN(C(=O)c3cc4n(n3)C(C(F)(F)F)CC(c3ccco3)N4)CC2)c1C (centres undefined) | 6.74 |
| CCC1CCCCN1S(=O)(=O)c1ccc2c(c1)CCN2C(=O)C1CCC1 (centres undefined) | 14.7 |
| O=C(Nc1nc(-c2ccccn2)cs1)c1ccc(Cl)s1 | 0.13 |
| COc1cc(-c2nc(-c3cccc(C)c3)no2)cc(OC)c1OC | 12.2 |
| Cc1cccc(S(=O)(=O)Nc2nc3ccccc3nc2NCc2ccco2)c1 | 6.92 |
| CCCOc1ccc2c3c(c(=O)oc2c1OCCC)CCC3 | 14.5 |
| COc1ccc(C)cc1NC(=O)CSc1nnc(COc2ccccc2)n1Cc1ccco1 | 22 |
| Cc1cc(N2C3CCC2CC(O)(c2ccc(F)cc2)C3)nc(-c2ccccc2)n1 (centres undefined) | 7.11 |
| CCOC(=O)c1c(C)c(C(=O)Nc2cc(OC)ccc2OC)c(C)n1CC | 24.3 |
| CC1=C(C(=O)OC2CCCCCC2)C(c2ccc(C)o2)C2=C(CCCC2=O)N1 (centres undefined) | 6.35 |
| Cc1cc(=O)[nH]c(-n2nc(C)cc2C)n1 | 6.56 |
| Oc1ccccc1-c1nc(NCC2CCCO2)c2ccccc2n1 (centres undefined) | 90.8 |
| C=CCn1c(SCC(O)Cn2c3ccccc3c3ccccc32)nnc1-c1ccco1 (centres undefined) | 21.6 |
| CCn1nc(-c2cccs2)nc2c(=O)n(C)c(=O)nc1-2 | 1.92 |
| O=C(Nc1sc2c(c1C(=O)O)CCC2)c1cccs1 | 13.8 |
| N#Cc1nc(COc2ccc(F)cc2)oc1N1CCN(Cc2ccccc2)CC1 | 14.4 |
| Cc1ccc(C)c(C(=O)CSc2n[nH]c(-c3ccncc3)n2)c1 | 2 |
